Measured values taken from ChEMBL document CHEMBL3351980, “Michael acceptor approach to the design of new salvinorin A-based high affinity ligands for the kappa-opioid receptor” (Eur J Med Chem, 2014).

Tests used:
[1] = target: Delta-type opioid receptor (Homo sapiens, UniProt P41143); test: Displacement of [3H]DADLE from delta opioid receptor (unknown origin) expressed in HEK293T cells after 1.5 hrs by radioligand binding assay; assay type: cell-based, HEK-293T
[2] = target: T1, Kappa-type opioid receptor (Homo sapiens, UniProt P41145); test: Displacement of [3H]U69593 from kappa opioid receptor (unknown origin) expressed in HEK293T cells after 1.5 hrs by radioligand binding assay; assay type: cell-based, HEK-293T
T1 sequence (P41145 whole entry): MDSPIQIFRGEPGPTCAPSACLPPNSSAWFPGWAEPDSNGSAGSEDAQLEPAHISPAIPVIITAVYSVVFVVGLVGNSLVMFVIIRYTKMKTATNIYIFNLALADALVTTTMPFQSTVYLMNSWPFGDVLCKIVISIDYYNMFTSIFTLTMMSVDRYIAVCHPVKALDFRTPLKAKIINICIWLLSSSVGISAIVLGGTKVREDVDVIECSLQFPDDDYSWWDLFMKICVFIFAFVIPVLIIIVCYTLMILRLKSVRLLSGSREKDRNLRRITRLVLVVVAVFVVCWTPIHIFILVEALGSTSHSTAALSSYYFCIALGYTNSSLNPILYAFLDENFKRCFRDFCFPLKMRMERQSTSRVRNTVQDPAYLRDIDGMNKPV
How it was run: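 HEK293T cells stably expressing KOR were hypotonically lysed in 50 mM Tris-HCl, 10 mM MgCl2, 0.1 mM EDTA, pH 7.4, and membranes were pelleted. Samples were filtered onto PEI-soaked GF/A filters and scintillation counted. Ki came from a one-site competition fit.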

[3] = target: Mu-type opioid receptor (Homo sapiens, UniProt P35372); test: Displacement of [3H]DAMGO from mu opioid receptor (unknown origin) expressed in HEK293T cells after 1.5 hrs by radioligand binding assay; assay type: cell-based, HEK-293T
Mu-type opioid receptor, sequence (P35372 whole entry): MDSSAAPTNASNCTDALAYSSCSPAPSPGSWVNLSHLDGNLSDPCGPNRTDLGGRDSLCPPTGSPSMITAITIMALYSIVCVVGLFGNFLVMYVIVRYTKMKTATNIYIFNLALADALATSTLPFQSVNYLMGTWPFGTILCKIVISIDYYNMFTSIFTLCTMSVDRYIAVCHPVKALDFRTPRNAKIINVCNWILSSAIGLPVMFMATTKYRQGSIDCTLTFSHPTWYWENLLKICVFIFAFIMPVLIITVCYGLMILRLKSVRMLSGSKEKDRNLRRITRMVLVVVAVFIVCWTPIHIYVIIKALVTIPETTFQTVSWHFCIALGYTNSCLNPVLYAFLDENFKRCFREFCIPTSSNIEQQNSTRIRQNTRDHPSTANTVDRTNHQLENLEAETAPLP

[4] = target: T1, Kappa-type opioid receptor; test: Inhibition of human kappa opioid receptor expressed in HEK293T cells assessed as inhibition of cAMP production after 30 mins; assay type: functional, cell-based, HEK-293T
[5] = organism: Homo sapiens; test: Selectivity ratio of Ki for delta opioid receptor (unknown origin) to ratio of Ki for kappa opioid receptor (unknown origin)
[6] = organism: Homo sapiens; test: Selectivity ratio of Ki for mu opioid receptor (unknown origin) to ratio of Ki for kappa opioid receptor (unknown origin)

Delta-type opioid receptor, sequence (P41143 whole entry): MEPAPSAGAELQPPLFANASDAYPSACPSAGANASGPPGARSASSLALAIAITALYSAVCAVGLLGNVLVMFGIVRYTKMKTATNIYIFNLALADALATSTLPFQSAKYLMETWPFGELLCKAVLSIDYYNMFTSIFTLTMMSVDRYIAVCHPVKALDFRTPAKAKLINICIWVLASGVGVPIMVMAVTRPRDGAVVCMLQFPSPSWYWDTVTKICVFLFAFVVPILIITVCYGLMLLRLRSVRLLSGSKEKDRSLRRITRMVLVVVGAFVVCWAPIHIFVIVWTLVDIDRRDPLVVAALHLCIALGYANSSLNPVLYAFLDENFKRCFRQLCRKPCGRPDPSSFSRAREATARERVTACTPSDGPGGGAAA

| SMILES | Ki [1] | Ki [2] | Ki [3] | EC50 [4] | Ratio Ki [5] | Ratio Ki [6] |
| --- | --- | --- | --- | --- | --- | --- |
| COC(=O)[C@@H]1C[C@H](OC(=O)/C=C/c2ccc(OC)cc2)C(=O)[C@H]2[C@@]1(C)CC[C@H]1C(=O)O[C@H](c3ccoc3)C[C@]21C | > 10000 nM | 135 nM | > 10000 nM | 21 nM |  |  |
| COC(=O)[C@@H]1C[C@H](OC(=O)/C=C/c2cc(C(F)(F)F)ccc2C(F)(F)F)C(=O)[C@H]2[C@@]1(C)CC[C@H]1C(=O)O[C@H](c3ccoc3)C[C@]21C | 5870 nM | > 10000 nM | > 10000 nM | 1210 nM |  |  |
| COC(=O)[C@@H]1C[C@H](OC(=O)/C=C/c2ccsc2)C(=O)[C@H]2[C@@]1(C)CC[C@H]1C(=O)O[C@H](c3ccoc3)C[C@]21C | 228 nM | 304 nM | 18 nM | 582 nM | 0.75 | 0.06 |
| COC(=O)[C@@H]1C[C@H](OC(=O)/C=C/c2ccc(C(F)(F)F)cc2)C(=O)[C@H]2[C@@]1(C)CC[C@H]1C(=O)O[C@H](c3ccoc3)C[C@]21C | > 10000 nM | > 10000 nM | > 10000 nM | 642 nM | 1 | 1 |
| COC(=O)[C@@H]1C[C@H](OC(=O)/C=C/c2ccccc2C(F)(F)F)C(=O)[C@H]2[C@@]1(C)CC[C@H]1C(=O)O[C@H](c3ccoc3)C[C@]21C | > 10000 nM | 130 nM | > 10000 nM | 20 nM |  |  |
| C/C=C/C(=O)O[C@H]1C[C@@H](C(=O)OC)[C@]2(C)CC[C@H]3C(=O)O[C@H](c4ccoc4)C[C@]3(C)[C@H]2C1=O | > 10000 nM | 25.3 nM | 540 nM | 11 nM |  | 21 |
| C=CC(C)C(=O)O[C@H]1C[C@@H](C(=O)OC)[C@]2(C)CC[C@H]3C(=O)O[C@H](c4ccoc4)C[C@]3(C)[C@H]2C1=O (some centres undefined) | 3030 nM | 28.8 nM | 439 nM | 37 nM | 105 | 15 |
| COC(=O)[C@@H]1C[C@H](OC(=O)C=C(C)C)C(=O)[C@H]2[C@@]1(C)CC[C@H]1C(=O)O[C@H](c3ccoc3)C[C@]21C | 2630 nM | 385 nM | 284 nM | 698 nM | 6.8 | 0.73 |
| C=C(C)CC(=O)O[C@H]1C[C@@H](C(=O)OC)[C@]2(C)CC[C@H]3C(=O)O[C@H](c4ccoc4)C[C@]3(C)[C@H]2C1=O | > 10000 nM | 6 nM | 362 nM | 25 nM |  | 60 |
| COC(=O)[C@@H]1C[C@H](OC(=O)/C=C/c2ccc([N+](=O)[O-])cc2)C(=O)[C@H]2[C@@]1(C)CC[C@H]1C(=O)O[C@H](c3ccoc3)C[C@]21C | > 10000 nM | 281 nM | > 10000 nM | 32 nM |  |  |
| COC(=O)[C@@H]1C[C@H](OC(=O)/C=C/c2cc(OC)ccc2OC)C(=O)[C@H]2[C@@]1(C)CC[C@H]1C(=O)O[C@H](c3ccoc3)C[C@]21C | > 10000 nM | 581 nM | > 10000 nM | 38 nM |  |  |
| COC(=O)[C@@H]1C[C@H](OC(=O)/C=C/c2ccccc2OC)C(=O)[C@H]2[C@@]1(C)CC[C@H]1C(=O)O[C@H](c3ccoc3)C[C@]21C | > 10000 nM | 64.9 nM | > 10000 nM | 10 nM |  |  |
| COC(=O)[C@@H]1C[C@H](OC(=O)/C=C/c2ccccc2[N+](=O)[O-])C(=O)[C@H]2[C@@]1(C)CC[C@H]1C(=O)O[C@H](c3ccoc3)C[C@]21C | > 10000 nM | 148 nM | > 10000 nM | 33 nM |  |  |
| COC(=O)[C@@H]1C[C@H](OC(=O)/C=C/c2ccccc2)C(=O)[C@H]2[C@@]1(C)CC[C@H]1C(=O)O[C@H](c3ccoc3)C[C@]21C | 700 nM | 9.6 nM | 52 nM | 7 nM | 73 | 5.4 |
| C=C(C)C(=O)O[C@H]1C[C@@H](C(=O)OC)[C@]2(C)CC[C@H]3C(=O)O[C@H](c4ccoc4)C[C@]3(C)[C@H]2C1=O | 7820 nM | 34 nM | > 10000 nM |  | 221 |  |
| C=CCC(=O)O[C@H]1C[C@@H](C(=O)OC)[C@]2(C)CC[C@H]3C(=O)O[C@H](c4ccoc4)C[C@]3(C)[C@H]2C1=O | 3260 nM |  |  |  |  |  |
| COC(=O)[C@@H]1C[C@H](OC(=O)/C=C/c2ccc(OC)cc2OC)C(=O)[C@H]2[C@@]1(C)CC[C@H]1C(=O)O[C@H](c3ccoc3)C[C@]21C | > 10000 nM | 162 nM | > 10000 nM | 27 nM |  |  |
| COC(=O)[C@@H]1C[C@H](OC(=O)/C=C/c2cc(OC)c(OC)c(OC)c2)C(=O)[C@H]2[C@@]1(C)CC[C@H]1C(=O)O[C@H](c3ccoc3)C[C@]21C | > 10000 nM | > 10000 nM | > 10000 nM | 1800 nM |  |  |
| C/C=C(\C)C(=O)O[C@H]1C[C@@H](C(=O)OC)[C@]2(C)CC[C@H]3C(=O)O[C@H](c4ccoc4)C[C@]3(C)[C@H]2C1=O | > 10000 nM | 153 nM | > 10000 nM | 477 nM |  |  |
| COC(=O)[C@@H]1C[C@H](OC(=O)/C=C/c2ccc3c(c2)OCO3)C(=O)[C@H]2[C@@]1(C)CC[C@H]1C(=O)O[C@H](c3ccoc3)C[C@]21C | > 10000 nM | 323 nM | 2820 nM | 50 nM |  | 8.7 |
| C=CC(=O)O[C@H]1C[C@@H](C(=O)OC)[C@]2(C)CC[C@H]3C(=O)O[C@H](c4ccoc4)C[C@]3(C)[C@H]2C1=O | > 10000 nM | 18.1 nM | 979 nM | 137 nM |  | 54 |
| COC(=O)[C@@H]1C[C@H](OC(=O)/C=C/c2cccnc2)C(=O)[C@H]2[C@@]1(C)CC[C@H]1C(=O)O[C@H](c3ccoc3)C[C@]21C | 4890 nM | > 10000 nM | 334 nM | 1760 nM |  |  |
